Assay outcomes (PubChem BioAssay)
Sampled rows, rich in hits. Any-hit rate of the full collection: about 3.2%.
MEKK3 PB1 HTS: modulators of MEKK3-MEK5 PB1 binding, primary screen, biochemical, wildtype MEKK3, multiplex bead flow cytometry, Alexa488-MEK5. bead-based flow cytometry, Alexa488-MEK5 binding to MEKK3; actives lie on both sides; 0 = blocked by unlabeled MEK5, 100 = vehicle. Mitogen-activated protein kinase kinase kinase 3 (Homo sapiens), Q99759. AID 1529, 2009. 290,000 compounds, 1.4% hits. binding response (% of control), % at 10 µM;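 active = binding response more than 3 SD above or below the average of its plate-row segment, actives on both sides; inconclusive = wells at one plate position flagged as instrument error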;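 note: Alexa488 bead fluorescence after subtracting the streptavidin-only scavenger bead signal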
DSG3 Ab inh: inhibitors of pemphigus antibody binding to DSG3, primary screen, biochemical, bead-based, flow cytometry, scFv-GFP; binding (percent of control), % at 10 µM; 310,000 compounds, 0.48% hits; Desmoglein-3 (Homo sapiens), P32926; AID 588358, 2011; DSG3-coupled beads, scFv-anti-DSG3-GFP binding; stronger effect = lower value;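 active = binding more than 3 SD below its plate's average and above zero; inconclusive = below that plate limit but binding exactly zero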
UBC13 inh: UBC13 polyubiquitin chain formation inhibitors, primary screen, biochemical, TR-FRET, uHTS; Ubiquitin-conjugating enzyme E2 N (Homo sapiens), P61088; inhibition, % at 20 µM; 330,000 compounds, 0.47% hits; in the data active = inhibition above about 45%, passing the limit was not always enough; inconclusive = no clear call, values can overlap the other calls
MEKK2 mut-MEK5: MEK5 binding signal on mutant MEKK2 PB1, primary screen, biochemical, multiplex bead flow cytometry, Alexa488-MEK5 | AID 1530, 2009 | Alexa488-MEK5 binding to MEKK2 mutant | 290,000 compounds, 0.35% hits | percent response, % at 10 µM; in the data active = percent response above about 24%, passing the limit was not always enough
MEKK2wt PB1 HTS: modulators of MEK5 binding to wildtype MEKK2, primary screen, biochemical, multiplex bead flow cytometry, Alexa488-MEK5. AID 1531, 2009. binding response (% of control), % at 10 µM. Alexa488-MEK5 binding to MEKK2 WT; actives lie on both sides. Mitogen-activated protein kinase kinase kinase 2 (Homo sapiens), Q9Y2U5. 290,000 compounds, 1.1% hits; in the data active = binding response below about 67% or above about 130%; inconclusive = no clear call, values can overlap the other calls; inactive = in between
Apaf-1 inh: inhibitors of human Apaf-1 apoptosome, primary screen, biochemical, DEVD-Rh110 fluorescence, uHTS; reconstituted apoptosome caspase-3 activity; Apoptotic protease-activating factor 1 (Homo sapiens), O14727; AID 489030, 2010; 330,000 compounds, 0.71% hits; inhibition, % at 20 µM; active = inhibition of at least 40% at 20 µM;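 note: plate controls were DMSO wells for no effect and DEVD-CHO caspase inhibitor wells for full effect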
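System: reconstituted apoptosome with Apaf-1, cytochrome c, caspase-9, procaspase-3, dATP; Signal: Rh110 fluorescence intensity; Schedule: 30 min compound preincubation, 50 min activation, room temperature; Reagent: cytochrome c trigger plus (Z-DEVD)2-Rh110 caspase-3 substrate.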
Casp3 counter: CASP3 inhibitor validation, counterassay for project on UBE2N polyubiquitination blockers, biochemical, one dose; inhibition, % at 20 µM; shares compounds with UBC13 inh; Recombinant caspase-3, Caspase-Glo 3/7 luminescence, 60 min; 1,400 compounds, 4% hits;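 active = mean inhibition across replicates above about 26%, limit read from the data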;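 note: plate controls were DMSO with caspase-3 for no effect and DMSO wells lacking enzyme for full effect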
UBC13 conf: UBC13 polyubiquitination inhibitors, single-point retest, confirmation, biochemical, TR-FRET, single concentration. inhibition, % at 10 µM. 1,400 compounds, 68% hits. shares compounds with UBC13 inh; in the data active = inhibition above about 45%; inconclusive = no clear call, values can overlap the other calls
* marks the source's active call; other numbers are inactive results; ? = inconclusive; · = no result given.

SMILES	MEKK3 PB1 HTS	DSG3 Ab inh	UBC13 inh	MEKK2 mut-MEK5	MEKK2wt PB1 HTS	Apaf-1 inh	Casp3 counter	UBC13 conf
C=C(C)COc1ccc(-c2[nH]ncc2Oc2cccc(OC)c2)c(O)c1	99	102	68*	7	113	24	-4	68*
COc1ccccc1NC(=O)c1cc(S(=O)(=O)N2CCCCCC2)ccc1F	100	·	68*	0	100	21	-4	90*
NC(=S)N=Nc1c(O)n(Cc2ccc(Br)cc2)c2ccccc12	101	·	46*	-2	94	11	-2	38
COc1ccc(N(C(=O)c2snc(C(N)=O)c2N)C(C(=O)NC2CCCC2)c2cccs2)cc1OC (stereo unspecified)	99	·	64*	-3	92	1	1	35
CNC(=O)COc1ccc(S(=O)(=O)N2CCCC2)cc1	103	113	2	3	105	-11	·	·
NC(=S)N=Nc1c(O)n(CCCl)c2ccc(Br)cc12	92	95	58*	-15	96	-2	-1	30
COc1ccc(-c2sc3ccccc3c2-c2ccc(OCCN(C)C)cc2)cc1	·	105	87*	·	·	77*	-10	81*
O=C(NNC(=O)c1nn(-c2ccc(F)cc2)ccc1=O)c1ccc(Cl)cc1	91	91	71*	-3	93	-17	-3	88*
CC(C)CC(C(=O)NC1CCCC1)N(Cc1ccc2c(c1)OCO2)C(=O)c1snc(C(N)=O)c1N (stereo unspecified)	97	97	46*	1	85	22	-1	38
COC(=O)c1ccc(/C=C/C(=O)OCC(=O)Nc2sccc2C(N)=O)cc1	·	119	11	·	·	5	·	·
Oc1[nH]c2ccccc2c1N=NC(=S)NCC1CCCO1 (stereo unspecified)	103	102	98*	12	90	1	2	102*
CCOC(=O)C1=CN(CC)S(=O)(=O)NC1c1cccc(OC)c1 (stereo unspecified)	·	94	·	·	·	12	·	·
COc1ccc(-n2nc(C(=O)NCc3cc(OC)ccc3OC)c3c4ccccc4n(C)c3c2=O)cc1	85	88	47*	-13	82	-11	2	?
Cc1nc2ccccn2c1C(=O)N/N=C/c1ccccc1[N+](=O)[O-]	108	95	63*	0	102	-28	-5	-3
COc1ccccc1N1CCN(C(=O)c2ccc(N3CCCCS3(=O)=O)cc2)CC1	96	96	-3	-5	99	-2	·	·
Cc1nc(NS(=O)(=O)c2ccccc2)sc1NC(=O)Nc1ccc(Cl)cc1	105	97	-9	-5	98	6	·	·
Cc1cc(N/N=C/c2ccccc2F)nc(NCc2ccccc2)n1	95	115	7	11	114	5	·	·
Cc1ccc(NC(=S)NCc2cccs2)cc1	95	100	52*	-3	97	-1	2	6
CC(C)C(=O)N(c1ccc(F)cc1)C1C=CS(=O)(=O)C1 (stereo unspecified)	·	101	·	·	·	·	·	·
CNC(=O)COC(=O)CNC(=O)c1cc(Cl)cc([N+](=O)[O-])c1	127	106	-10	-2	115	-1	·	·
CCOC(=O)Nc1ccc2c(c1)C(=NNC(=S)NC)c1ccccc1-2	·	106	·	·	·	·	·	·
